Results reported in ChEMBL document CHEMBL1153581, “Synthesis, antiviral and anticancer activity of some novel thioureas derived from N-(4-nitro-2-phenoxyphenyl)-methanesulfonamide” (Eur J Med Chem, 2009).
≈ marks a conversion by molar mass, not a printed value.

Tests used:
HeLa = assay: Cytotoxicity against human HeLa cells assessed as change in cell morphology; format: functional
Summary of the method: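 The minimum cytotoxic concentration (MCC) is the concentration causing a microscopically detectable alteration of cell morphology in the uninfected host cell culture.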

Human alphaherpesvirus 1 [1] = assay: Antiviral activity against HSV1 KOS infected in HEL cells assessed as protection against virus-induced cytopathogenicity; format: functional; details: Human alphaherpesvirus 1, KOS
Human alphaherpesvirus 2 = assay: Antiviral activity against Herpes simplex virus 2 infected in HEL cells assessed as protection against in virus-induced cytopathogenicity; format: functional
[2] = test system: Vesicular stomatitis virus; assay: Antiviral activity against sVesicular stomatitis virus infected in HEL cells assessed as protection against virus-induced cytopathogenicity; format: functional
Human alphaherpesvirus 1 [3] = assay: Antiviral activity against acyclovir-resistant thymidine kinase-deficient HSV1 KOS infected in human HEL cells assessed as protection against virus-induced cytopathogenicity; format: functional; details: Human alphaherpesvirus 1, KOS
[4] = test system: Vesicular stomatitis virus; assay: Antiviral activity against Vesicular stomatitis virus infected in human HeLa cells assessed as protection against virus-induced cytopathogenicity; format: functional
Coxsackievirus B4 [5] = assay: Antiviral activity against Coxsackievirus B4 infected in human HeLa cells assessed as protection against virus-induced cytopathogenicity; format: functional; details: Enterovirus B
[6] = test system: Respiratory syncytial virus; assay: Antiviral activity against RSV infected in human HeLa cells assessed as protection against virus-induced cytopathogenicity; format: functional
Human respirovirus 3 = assay: Antiviral activity against Parainfluenza-3 virus infected in african green monkey Vero cells assessed as protection against virus-induced cytopathogenicity; format: functional
[7] = test system: Mammalian orthoreovirus 1; assay: Antiviral activity against Reovirus 1 infected in african green monkey Vero cells assessed as protection against virus-induced cytopathogenicity; format: functional
Sindbis virus = assay: Antiviral activity against Sindbis virus infected in african green monkey Vero cells assessed as protection against virus-induced cytopathogenicity; format: functional
Coxsackievirus B4 [8] = assay: Antiviral activity against Coxsackievirus B4 infected in african green monkey Vero cells assessed as protection against virus-induced cytopathogenicity; format: functional; details: Enterovirus B
Punta Toro virus = assay: Antiviral activity against Punta Toro virus infected in african green monkey Vero cells assessed as protection against virus-induced cytopathogenicity; format: functional
[9] = Cytotoxicity against HEL cells assessed as change in cell morphology; format: cell-based; details: human
Summary of the method: (§1)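 HEL cell cultures examined under the microscope. Minimal cytotoxic concentration (MCC) is the concentration that causes a microscopically detectable alteration of cell morphology. Compounds were tested at subtoxic concentrations alongside the antiviral tests.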

[10] = Cytotoxicity against african green monkey Vero cells assessed as change in cell morphology; format: cell-based; details: chlorocebus sabaeus
Summary of the method: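 Vero cell cultures were used for the broad-spectrum antiviral screen. The MCC endpoint is the lowest concentration that causes a microscopically detectable alteration of cell morphology. Activity was called when 5 × MIC < MCC.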

Human betaherpesvirus 5 = assay: Antiviral activity against Cytomegalovirus AD169 infected in HEL cells assessed as reduction in virus plaque formation; format: functional, organism-based; details: Human betaherpesvirus 5, AD169, HEL
Summary of the method: (§2)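 Plaque reduction in HEL cells against CMV (AD-169, Davis) or VZV (TK⁺ OKA, TK⁻ 07/1), using a virus input of 20 PFU. EC50 is the concentration that reduced plaque formation by 50%.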

Cytomegalovirus = assay: Antiviral activity against Cytomegalovirus Davis infected in HEL cells assessed as reduction in virus plaque formation; format: functional, organism-based; details: Human betaherpesvirus 5, Davis; summary of the method: as §2
Human alphaherpesvirus 3 [11] = assay: Antiviral activity against Varicella Zoster Virus OKA infected in HEL cells assessed as reduction in virus plaque formation; format: functional, organism-based; details: Human alphaherpesvirus 3, OKA; summary of the method: as §2
Human alphaherpesvirus 3 [12] = assay: Antiviral activity against thymidine kinase deficient Varicella Zoster Virus 07/1 infected in HEL cells assessed as reduction in virus plaque formation; format: functional, organism-based; details: Human alphaherpesvirus 3, 07/1, HEL; summary of the method: as §2
[13] = Cytotoxicity against Cytomegalovirus infected HEL cells assessed as change in cell morphology; format: cell-based; details: human; summary of the method: as §1
[14] = Cytotoxicity against Cytomegalovirus infected HEL cells assessed as reduction in cell growth; format: cell-based; details: human
[15] = Cytotoxicity against Varicella Zoster Virus infected human […] cells assessed as change in cell morphology; format: cell-based
[16] = Cytotoxicity against Varicella Zoster Virus infected human […] cells assessed as reduction in cell growth; format: cell-based
[17] = Selectivity index, ratio of MCC for HEL cells to MIC50 for vaccinia virus; format: functional
Summary of the method: (§3)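 In HEL cell cultures, SI = MCC/MIC. MCC is the concentration giving microscopically detectable alteration of HEL cell morphology, and MIC is the minimal concentration effective against vaccinia or VSV cytopathicity.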

[18] = Selectivity index, ratio of MCC for HEL cells to MIC50 for vesicular stomatitis virus; format: functional; summary of the method: as §3
[19] = test system: Human immunodeficiency virus 2; assay: Antiviral activity against HIV-2 ROD infected human MT4 cells assessed as protection against virus-induced cytopathogenicity; format: functional, organism-based; details: Human immunodeficiency virus 2, ISOLATE ROD
Summary of the method: (§4)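 HIV-1 (IIIB) or HIV-2 (ROD) infection of MT-4 cells, scored as protection against virus-induced cytopathicity. IC50 was derived from protection.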

[20] = test system: Human immunodeficiency virus 1; assay: Antiviral activity against HIV-1 3B infected human MT4 cells assessed as protection against virus-induced cytopathogenicity; format: functional, organism-based; details: Human immunodeficiency virus 1, 3B; summary of the method: as §4
[21] = Cytotoxicity against HIV-1 3B infected human MT4 cells; format: cell-based; details: HIV-1 3B-infected MT4 cells

Compound CS(=O)(=O)Nc1ccc(NC(=S)Nc2ccc([N+](=O)[O-])cc2)cc1Oc1ccccc1 has an MCC (HeLa) of 40 µg/mL, an MIC50 (Human alphaherpesvirus 1 [1]) greater than 8 µg/mL and an MIC50 (Human alphaherpesvirus 2) greater than 8 µg/mL. For the same compound, the MIC50 [2] was 8 µg/mL (≈ 17.4 µM), the MIC50 (Human alphaherpesvirus 1 [3]) was 8 µg/mL (≈ 17.4 µM) and the MIC50 [4] was greater than 8 µg/mL. It also gave an MIC50 (Coxsackievirus B4 [5]) greater than 8 µg/mL, an MIC50 [6] greater than 8 µg/mL and an MIC50 (Human respirovirus 3) greater than 8 µg/mL. The MIC50 [7] was greater than 8 µg/mL, the MIC50 (Sindbis virus) was greater than 8 µg/mL and the MIC50 (Coxsackievirus B4 [8]) was greater than 8 µg/mL. For the same compound, the MIC50 (Punta Toro virus) was greater than 8 µg/mL, the MCC [9] was 40 µg/mL and the MCC [10] was 40 µg/mL. It also gave an EC50 (Human betaherpesvirus 5) of 54.7 µg/mL (≈ 119 µM), an EC50 (Cytomegalovirus) of 54.7 µg/mL (≈ 119 µM) and an EC50 (Human alphaherpesvirus 3 [11]) greater than 20 µg/mL. For the same compound, the EC50 (Human alphaherpesvirus 3 [12]) was greater than 20 µg/mL, the CC50 [13] was greater than 100 µg/mL and the CC50 [14] was greater than 100 µg/mL. The CC50 [15] was 100 µg/mL (≈ 218 µM), the CC50 [16] was greater than 100 µg/mL and the “Selectivity Index” value [17] was 5. The “Selectivity Index” value [18] was 5, the IC50 [19] was greater than 15.2 µg/mL and the IC50 [20] was greater than 15.2 µg/mL. It also gave a CC50 [21] of 15.2 µg/mL (≈ 33.1 µM).
Nc1ncnc2c1ncn2C[C@H](O)CO [(S)-DHPA] showed an MCC (HeLa) greater than 250 µg/mL, an MIC50 [4] of 150 µg/mL (≈ 717 µM) and an MIC50 (Coxsackievirus B4 [5]) of 150 µg/mL (≈ 717 µM). It also gave an MIC50 [6] greater than 250 µg/mL, an MIC50 (Human respirovirus 3) of 50 µg/mL (≈ 239 µM) and an MIC50 [7] of 250 µg/mL (≈ 1190 µM). For the same compound, the MIC50 (Sindbis virus) was greater than 250 µg/mL, the MIC50 (Coxsackievirus B4 [8]) was greater than 250 µg/mL and the MIC50 (Punta Toro virus) was greater than 250 µg/mL. For the same compound, the MCC [10] was greater than 250 µg/mL.
With Nc1nc2c(ncn2COCCO)c(=O)[nH]1 [ACYCLOVIR] the MIC50 (Human alphaherpesvirus 2) was 0.4 µg/mL (≈ 1.78 µM), the MIC50 [2] was greater than 250 µg/mL and the MIC50 (Human alphaherpesvirus 1 [3]) was 50 µg/mL (≈ 222 µM). The MCC [9] was greater than 250 µg/mL.
For O=c1[nH]c(=O)n([C@H]2C[C@H](O)[C@@H](CO)O2)cc1/C=C/Br [BRIVUDINE], the MCC (HeLa) was greater than 250 µg/mL, the MIC50 (Human alphaherpesvirus 2) was 10 µg/mL (≈ 30 µM) and the MIC50 [2] was greater than 250 µg/mL. The MIC50 (Human alphaherpesvirus 1 [3]) was greater than 250 µg/mL, the MIC50 [4] was greater than 250 µg/mL and the MIC50 (Coxsackievirus B4 [5]) was greater than 250 µg/mL. It also gave an MIC50 [6] greater than 250 µg/mL, an MIC50 (Human respirovirus 3) greater than 250 µg/mL and an MIC50 [7] greater than 250 µg/mL. The MIC50 (Sindbis virus) was greater than 250 µg/mL, the MIC50 (Coxsackievirus B4 [8]) was greater than 250 µg/mL and the MIC50 (Punta Toro virus) was greater than 250 µg/mL. For the same compound, the MCC [9] was greater than 250 µg/mL and the MCC [10] was greater than 250 µg/mL.
Work on Nc1ccn(C[C@@H](CO)OCP(=O)(O)O)c(=O)n1.O.O [CIDOFOVIR] yielded an EC50 (Human betaherpesvirus 5) of 0.24 µg/mL, an EC50 (Cytomegalovirus) of 0.37 µg/mL and an EC50 (Human alphaherpesvirus 3 [11]) of 0.0095 µg/mL. For the same compound, the EC50 (Human alphaherpesvirus 3 [12]) was 12.6 µg/mL, the CC50 [13] was 400 µg/mL and the CC50 [14] was 57 µg/mL. The CC50 [15] was greater than 50 µg/mL and the CC50 [16] was 244 µg/mL.
Work on Nc1nc2c(ncn2COC(CO)CO)c(=O)[nH]1 [GANCICLOVIR] yielded an MIC50 (Human alphaherpesvirus 1 [1]) of 0.032 µg/mL (≈ 0.125 µM), an MIC50 (Human alphaherpesvirus 2) of 0.0064 µg/mL (≈ 0.0251 µM) and an MIC50 [2] greater than 100 µg/mL. It also gave an MIC50 (Human alphaherpesvirus 1 [3]) of 2.4 µg/mL (≈ 9.4 µM), an MCC [9] greater than 100 µg/mL and an EC50 (Human betaherpesvirus 5) of 1.4 µg/mL (≈ 5.49 µM). The EC50 (Cytomegalovirus) was 1.7 µg/mL (≈ 6.66 µM), the EC50 (Human alphaherpesvirus 3 [11]) was 1 µg/mL (≈ 3.92 µM) and the EC50 (Human alphaherpesvirus 3 [12]) was 15 µg/mL (≈ 58.8 µM). It also gave a CC50 [13] of 400 µg/mL (≈ 1570 µM), a CC50 [14] of 80 µg/mL (≈ 313 µM) and a CC50 [15] greater than 50 µg/mL. It also gave a CC50 [16] of 190 µg/mL (≈ 744 µM).
NC(=O)c1ncn([C@@H]2O[C@H](CO)[C@@H](O)[C@H]2O)n1 [RIBAVIRIN] showed an MCC (HeLa) greater than 250 µg/mL, an MIC50 (Human alphaherpesvirus 1 [1]) of 250 µg/mL (≈ 1020 µM) and an MIC50 (Human alphaherpesvirus 2) of 250 µg/mL (≈ 1020 µM). The MIC50 [2] was 150 µg/mL (≈ 614 µM), the MIC50 (Human alphaherpesvirus 1 [3]) was greater than 250 µg/mL and the MIC50 [4] was 30 µg/mL (≈ 123 µM). For the same compound, the MIC50 (Coxsackievirus B4 [5]) was 150 µg/mL (≈ 614 µM), the MIC50 [6] was 50 µg/mL (≈ 205 µM) and the MIC50 (Human respirovirus 3) was 150 µg/mL (≈ 614 µM). It also gave an MIC50 [7] of 150 µg/mL (≈ 614 µM), an MIC50 (Sindbis virus) greater than 250 µg/mL and an MIC50 (Coxsackievirus B4 [8]) greater than 250 µg/mL. It also gave an MIC50 (Punta Toro virus) of 250 µg/mL (≈ 1020 µM), an MCC [9] greater than 250 µg/mL and an MCC [10] greater than 250 µg/mL.
